The data set is described as follows: Toxicity liver stage against HepG2, at 10uM. The conditions noted are these: human, HepG2-A16-CD81EGFP cells; read-out: INHIBITION
The arrangement: test concentration 10 uM, cell line HepG2-A16-CD81EGFP. Format: cell-based. In short, it runs like this:
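Uninfected HepG2-A16-CD81EGFP cells, 3 × 10^3 per well, 1536-well, plated on prespotted compound at 10 μM final, parasite-free screening media added to match infected plates; puromycin 10 μM positive, DMSO 0.5% negative; run in parallel with 48 h PbLuc assay at 37 °C, 5% CO2; viability by CellTiter-Glo luminescence, normalized to controls.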

On to `CCCN(C(=O)CN1CCN(CCO)CC1)C1=CCCCC1`, for which the cytotoxicity at 10 µM worked out at 6.45%.

In the case of `CCOC(=O)C1(O)CCN(C(=O)Nc2ccc(CC)cc2)CC1`, the cytotoxicity at 10 µM was -130%.

Consider `Cc1nn(CCNC(C)Cn2ccnc2)c(C)c1Cl` (stereo unspecified), for which the cytotoxicity at 10 µM is -5.19%.

Regarding `CCCc1cc(NCCn2cccn2)n2ncnc2n1`, the cytotoxicity at 10 µM was 5.28%.

With `CC(C)n1c2ccccc2c2c1cc(C(=O)NCCO)n2C(=O)N(C)C`, the cytotoxicity at 10 µM is -93.8%.

For `CCN(c1ccsc1C(=O)N1CCSCC1)S(=O)(=O)c1ccccc1`, the cytotoxicity at 10 µM is 8.24%.

Take `CNC(=O)[C@@]12CCO[C@@H]1CCN(S(=O)(=O)c1ccc(C)cc1)C2`: the cytotoxicity at 10 µM was -69.9%.

Turning to `CNc1cc(N2CCCC2CNCc2cccnc2C)ncn1` (stereo unspecified), the cytotoxicity at 10 µM came to 0.759%.

On to `CSc1nc2ccsc2c(=O)n1CC(=O)N1CCCCC1C` (stereo unspecified), for which the cytotoxicity at 10 µM was found to be 7.08%.

Regarding `CCc1c(C)sc2nc3n(CCN4CCCCC4)nc(SC)n3c(=O)c12`, the cytotoxicity at 10 µM was 2.68%.

Regarding `CN1CCN(c2cc(CNC(=O)c3ccc(=O)n(C)c3)ccn2)CC1`, the cytotoxicity at 10 µM was -6.95%.

On to `O=C(C1CCC1)N1C[C@H]2CC[C@@H](C1)N(S(=O)(=O)c1cccnc1)C2`, for which the cytotoxicity at 10 µM is -3.65%.

For `CCn1ncc(S(=O)(=O)N[C@@H]2CC[C@@H](n3ccnc3C)[C@@H]2O)c1C`, the cytotoxicity at 10 µM was 3.65%.

In the case of `c1cc(NCc2ccncc2)nc(C2CCCNC2)c1` (stereo unspecified), the cytotoxicity at 10 µM was -1.83%.

Turning to `O=C(NCCNc1ccc(C(F)(F)F)cn1)c1ccoc1`, the cytotoxicity at 10 µM was -2%.

Regarding `CCc1cc(N(C)Cc2c(C)nn(C)c2C)n2nccc2n1`, the cytotoxicity at 10 µM came out at 0.613%.

Turning to `CCCc1nc(NCCOC)c2c(n1)c(C)nn2CC`, the cytotoxicity at 10 µM stood at 3.36%.

Regarding `COc1ccc(-c2cc(C3CC3)c(C#N)c(N)n2)cc1F`, the cytotoxicity at 10 µM was -2.84%.

`Cc1ccc(NCc2ccc(C#N)cc2)c(CN(C)C)c1`: the cytotoxicity at 10 µM is -3.07%.

Regarding `CC(C)Nc1nc(N2CCCC2)nc2c1CN(S(C)(=O)=O)CC2`, the cytotoxicity at 10 µM is 2.69%.

On to `COCCC(=O)N1CCCC2(CCN(c3ccccc3)C2=O)C1` (stereo unspecified), for which the cytotoxicity at 10 µM was -1.66%.

As to `Cc1csc(N2CCN(CC(=O)N3CCNC3=O)CC2C)n1` (stereo unspecified), the cytotoxicity at 10 µM is -12.4%.

For the compound `O=C(NCc1ccc(F)cc1)NCC(O)(c1cccs1)C1CC1` (stereo unspecified), the cytotoxicity at 10 µM is -1.13%.

Regarding `c1csc(-c2nc(CN3CCOC(Cn4cccn4)C3)cs2)c1` (stereo unspecified), the cytotoxicity at 10 µM is -8.25%.

Consider `Cn1cc(CNCCNc2ncc(Cl)cc2Cl)cn1`, for which the cytotoxicity at 10 µM was -6.42%.

`CCc1ccc(C(CNC(=O)c2c(C)noc2C)N(C)C)cc1` (stereo unspecified): the cytotoxicity at 10 µM was -7.83%.

Turning to `CCCc1nc(C)cc(NC(C)Cc2cnccn2)n1` (stereo unspecified), the cytotoxicity at 10 µM is -0.166%.

Turning to `CC(C)C1CN(C(=O)c2cc(F)cc3[nH]cnc23)CCS1` (stereo unspecified), the cytotoxicity at 10 µM is 1.97%.

Regarding `Cc1noc(C(C)N2CCN(CCN3CCCC3=O)CC2)n1` (stereo unspecified), the cytotoxicity at 10 µM was -13.4%.

Turning to `Cc1nc(C)n(CC2CCCCN2Cc2cn3ccccc3n2)n1` (stereo unspecified), the cytotoxicity at 10 µM is -4.47%.

Regarding `O=C(NCC1CCOC1)c1cc(-c2cccc(Cl)c2)on1` (stereo unspecified), the cytotoxicity at 10 µM is -8.75%.

With `CCn1cc(C(=O)NCC(OC)c2cccc(Cl)c2)cn1` (stereo unspecified), the cytotoxicity at 10 µM is -8.87%.

With `Cc1ccc(-c2nc(CN3CCn4c(C)nnc4C3)cs2)o1`, the cytotoxicity at 10 µM was -19.2%.

Turning to `C[C@@H]1CN(Cc2cc(C3CCCCC3)no2)CC[C@@]1(O)C1CC1`, the cytotoxicity at 10 µM amounted to 0.957%.

Consider `CCC(O)(CNCc1ncc[nH]1)c1ccc(Br)cc1` (stereo unspecified), for which the cytotoxicity at 10 µM worked out at 3.54%.

Regarding `Cc1ccc2oc(C(=O)N3CCc4nnc(N(C)C)cc4C3)cc2n1`, the cytotoxicity at 10 µM is -3.25%.

In the case of `Cn1cc(CN2C[C@@H]3COC[C@]3(CNC(=O)c3ccco3)C2)cn1`, the cytotoxicity at 10 µM is -73.1%.

For the compound `CC(=O)N1CCO[C@@H]2CN(Cc3ccccc3F)C[C@@H]2C1`, the cytotoxicity at 10 µM was -108%.

As to `CCC1(c2ccc(NS(=O)(=O)c3cccs3)cc2)CCC(=O)NC1=O` (stereo unspecified), the cytotoxicity at 10 µM was -8.55%.

On to `CN(C(=O)COc1ccc(F)cc1)[C@@H]1CS(=O)(=O)C[C@H]1O`, for which the cytotoxicity at 10 µM is -2.62%.

On to `Cc1noc(C)c1CS(=O)(=O)CC(=O)N1c2ccccc2CC1C` (stereo unspecified), for which the cytotoxicity at 10 µM was 3.53%.

Turning to `O=C(NCCCN1CCOCC1)C1CCCN(Cc2ccco2)C1` (stereo unspecified), the cytotoxicity at 10 µM is -0.911%.

As for `Cc1noc(C)c1CN1CCn2cc(CNc3ccccn3)nc2C1`, the cytotoxicity at 10 µM was -1.38%.

Consider `Cc1ccc(CN(C)C(=O)c2n[nH]c(N)c2-c2ccccc2)o1`, for which the cytotoxicity at 10 µM was -4.81%.

In the case of `CCN(C)C(=O)Cn1c(-c2ccco2)nn(-c2ccccc2OC)c1=O`, the cytotoxicity at 10 µM was determined as 0.832%.

`CCc1nc(C(=O)N2CCN(CC)CC2)nn1-c1ccccc1Cl`: the cytotoxicity at 10 µM was 2.79%.

Regarding `COc1cccc2[nH]cc(CCNC(=O)N3CCCC3CO)c12` (stereo unspecified), the cytotoxicity at 10 µM is -10.1%.

Take `COc1ccc(C[C@H]2CN(C(=O)c3ccn(C)n3)CC[C@H]2OC)cc1`: the cytotoxicity at 10 µM was 5.12%.

Turning to `O=C(c1ccccc1)N1CCC2(CC1)CC(Oc1ccccc1)CO2` (stereo unspecified), the cytotoxicity at 10 µM turned out to be 16.6%.

As to `CN1CCN(CCOc2ccc(NC(=O)c3ccncc3)cc2)CC1`, the cytotoxicity at 10 µM was -5.18%.

As to `CN1CC(=O)N(C2CCNCC2)Cc2c(NCC(C)(C)C)ncnc21`, the cytotoxicity at 10 µM is 6.2%.

With `CCCn1cc(C(=O)N(C)Cc2nc(-c3ccccn3)no2)c(C)n1`, the cytotoxicity at 10 µM turned out to be 0.334%.

`CCOC(=O)N1CCC(Nc2cc(CC)nc3c(C)c(C)nn23)CC1`: the cytotoxicity at 10 µM came to 11.8%.

Take `CC(c1ccon1)N(C)C(=O)C1CCN(C(=O)C2CC2)CC1` (stereo unspecified): the cytotoxicity at 10 µM is -2.71%.

`COc1ccccc1OC(C)CNC(=O)c1cnc[nH]1` (stereo unspecified): the cytotoxicity at 10 µM amounted to 1.57%.

As to `CCN(CC)C(=O)c1ccc(Cl)c(NC(=O)c2cnc(C)cn2)c1`, the cytotoxicity at 10 µM was -0.273%.

As for `Cc1cc(NCC(=O)N(C)C(C)c2cccs2)c(C(N)=O)cc1F` (stereo unspecified), the cytotoxicity at 10 µM was -0.99%.

With `CC(C)Cc1noc(CN2CCCC2c2noc(C3CC3)n2)n1` (stereo unspecified), the cytotoxicity at 10 µM was -12.9%.

Regarding `COc1nccnc1N1CCN(Cc2cccc(F)c2)C(=O)C1`, the cytotoxicity at 10 µM worked out at 3.77%.

`COCc1noc(Cc2cc(Cl)c3c(c2)OCCCO3)n1`: the cytotoxicity at 10 µM stood at 0.583%.

`COCCN1CCCC2(CCN(c3nccc4ccccc34)C2)C1=O` (stereo unspecified): the cytotoxicity at 10 µM is -0.212%.

Consider `Cc1cc(C2CCCN(C(=O)c3ccc(C)[nH]c3=O)C2)n[nH]1` (stereo unspecified), for which the cytotoxicity at 10 µM was -5.65%.

Turning to `CN(Cc1cccc(F)c1)C(=O)c1cc2c([nH]c1=O)CCCC2=O`, the cytotoxicity at 10 µM is -7.45%.

Turning to `CCn1cc(C(=O)N2CCCC(c3[nH]ncc3S(C)(=O)=O)C2)cn1` (stereo unspecified), the cytotoxicity at 10 µM turned out to be 8.42%.

With `COc1ccc(OCC(O)CN2CCN(c3nccs3)CC2)cc1` (stereo unspecified), the cytotoxicity at 10 µM was -3.82%.

In the case of `CC(=O)N[C@H]1CCO[C@@H](c2cccc(NC(=O)C(C)(C)C)c2)C1`, the cytotoxicity at 10 µM came out at 6.17%.

Take `OCCCNc1cccc(COC2CCCCC2)c1`: the cytotoxicity at 10 µM was -0.23%.

For the compound `Cc1ccn2cc(C(=O)N3CCCC3c3c(C)nn(C)c3C)nc2c1` (stereo unspecified), the cytotoxicity at 10 µM was 3.2%.

`O=C(NCCC1=CCCCC1)C1CCN(c2ccc3nncn3n2)CC1`: the cytotoxicity at 10 µM is -2.96%.

Regarding `CCC(=O)N1CCCC1C(=O)N1CCC(Cc2ccc(F)cc2)CC1` (stereo unspecified), the cytotoxicity at 10 µM was -0.0726%.

Regarding `O=C(c1ccco1)N1CC[C@H]2[C@H]1CCN2S(=O)(=O)C1CC1`, the cytotoxicity at 10 µM stood at 9.22%.

Regarding `COc1c(C2CCCN2Cc2c(C)noc2C)c(C)nn1C` (stereo unspecified), the cytotoxicity at 10 µM was 5.73%.

Consider `CCC(NS(C)(=O)=O)c1ccccc1OC` (stereo unspecified), for which the cytotoxicity at 10 µM is -43.1%.

Take `Cc1nc(CN2CCO[C@@H]3CN(Cc4nccs4)C[C@@H]3C2)cs1`: the cytotoxicity at 10 µM was 4.8%.

Turning to `Cc1cccc(CN2CCc3ncnc(NC4CCC4)c3CC2)n1`, the cytotoxicity at 10 µM was -152%.

With `CCn1cc(-n2cc3nc(N4CCOCC4)[nH]cc-3c2=O)cn1`, the cytotoxicity at 10 µM was determined as 3.43%.

As to `O=C(c1cc[nH]n1)N(Cc1cccc(O)c1)CC1CC1`, the cytotoxicity at 10 µM is 8.27%.

Take `CCCn1cnnc1-c1nc2c([nH]1)CC(c1ccc(Cl)cc1)CNC2=O` (stereo unspecified): the cytotoxicity at 10 µM is -31.1%.

`COc1ccccc1CC(=O)NC(CC(=O)O)c1ccc(C)cc1` (stereo unspecified): the cytotoxicity at 10 µM was determined as 11.2%.

With `Cc1nnc([C@H]2CC[C@@H]3[C@@H](CCN3CC3CCOCC3)O2)o1`, the cytotoxicity at 10 µM worked out at 10.1%.

As to `CCc1nnc2n1CCN(C(=O)c1cc3ccc(F)cc3nc1C)C2`, the cytotoxicity at 10 µM was -9.37%.

Consider `CCc1ccc(CNCC2CCN(CCO)CC2)cc1`, for which the cytotoxicity at 10 µM was -6.73%.

Turning to `COc1ccc(C)c2c1N(C(=O)c1cnc(C)s1)CCC2`, the cytotoxicity at 10 µM is -1.46%.

Turning to `c1ccc(CN2CCC(NCCSc3ncn[nH]3)C2)cc1` (stereo unspecified), the cytotoxicity at 10 µM was -2.76%.

Take `c1cnc(N2C[C@@H]3COC[C@]3(COCC3CCCC3)C2)nc1`: the cytotoxicity at 10 µM is -8.85%.

As to `O=C(CC1CCN(c2cccnn2)CC1)Nc1nncs1`, the cytotoxicity at 10 µM stood at 1.01%.

In the case of `O=C(c1ccccc1Cl)N1CC[C@H](O)[C@@H](N2CCOCC2)CC1`, the cytotoxicity at 10 µM was -4.91%.

For `Cc1nc(CN2CCCN(C(=O)c3cccnc3O)CC2)cs1`, the cytotoxicity at 10 µM was -8.51%.

Consider `COCCN1C(=O)C[C@H]2[C@H]1CCN2Cc1ccc(OC)cc1`, for which the cytotoxicity at 10 µM was 1.47%.

For `COc1c(CNC2CCSc3ccc(F)cc32)c(C)nn1C` (stereo unspecified), the cytotoxicity at 10 µM was 32.8%.

For the compound `O=C1CC2(CCN(S(=O)(=O)c3cccs3)C2)CN1c1cccc(F)c1` (stereo unspecified), the cytotoxicity at 10 µM is -1.51%.

Regarding `CCSCc1ccc(C(=O)N2CCCN(CC)CC2)cc1`, the cytotoxicity at 10 µM is -5.95%.

In the case of `Cc1nc2cc(-c3nccn3C)nn2c(N2CCC(O)CC2)c1C`, the cytotoxicity at 10 µM was -3.31%.

Regarding `Cc1nc(N2CCC(C(O)c3nccn3C)CC2)c2sccc2n1` (stereo unspecified), the cytotoxicity at 10 µM was -19.5%.

`Cc1nc(CN(C)C2CCN(CC3CCC3)C2)no1` (stereo unspecified): the cytotoxicity at 10 µM was -8.19%.

As to `O=C(N[C@H]1CCCC[C@@H]1O)c1ccc2nc(-c3ccccc3)[nH]c2c1`, the cytotoxicity at 10 µM was 0.822%.

Source of the values: ChEMBL document CHEMBL4513216, “Probing the Open Global Health Chemical Diversity Library for Multistage-Active Starting Points for Next-Generation Antimalarials” (ACS Infect Dis, 2020).
